Consider one compound from ChEMBL document CHEMBL1139768, “The discovery of potent, selective, and orally bioavailable hNK1 antagonists derived from pyrrolidine” (Bioorg Med Chem Lett, 2007).

The nature of series [1]: Volume of distribution in rhesus monkey. It counts as ADME, organism-based, Macaca mulatta. The following applies: in vivo.
The nature of series [2]: Half life in rhesus monkey. The following applies: in vivo. Type of series: ADME, organism-based, Macaca mulatta.
For a further series, the target named is T1, Substance-K receptor (Homo sapiens, UniProt P21452).
T1 sequence (P21452 whole entry): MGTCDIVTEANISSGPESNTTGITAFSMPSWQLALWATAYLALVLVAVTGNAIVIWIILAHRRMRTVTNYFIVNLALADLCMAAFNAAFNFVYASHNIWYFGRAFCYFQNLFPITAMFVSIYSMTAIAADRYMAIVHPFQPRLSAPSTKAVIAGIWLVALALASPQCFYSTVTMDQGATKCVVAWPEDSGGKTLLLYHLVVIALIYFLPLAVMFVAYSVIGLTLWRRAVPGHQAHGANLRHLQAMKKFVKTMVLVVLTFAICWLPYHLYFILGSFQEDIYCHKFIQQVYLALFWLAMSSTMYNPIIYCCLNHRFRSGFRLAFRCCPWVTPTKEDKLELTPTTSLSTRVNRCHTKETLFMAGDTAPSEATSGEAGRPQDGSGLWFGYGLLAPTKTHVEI
The series can be described thus: Binding affinity to NK2 receptor.

The target in the next series is T2, Neuromedin-K receptor (Homo sapiens, UniProt P29371).
T2 sequence (P29371 whole entry): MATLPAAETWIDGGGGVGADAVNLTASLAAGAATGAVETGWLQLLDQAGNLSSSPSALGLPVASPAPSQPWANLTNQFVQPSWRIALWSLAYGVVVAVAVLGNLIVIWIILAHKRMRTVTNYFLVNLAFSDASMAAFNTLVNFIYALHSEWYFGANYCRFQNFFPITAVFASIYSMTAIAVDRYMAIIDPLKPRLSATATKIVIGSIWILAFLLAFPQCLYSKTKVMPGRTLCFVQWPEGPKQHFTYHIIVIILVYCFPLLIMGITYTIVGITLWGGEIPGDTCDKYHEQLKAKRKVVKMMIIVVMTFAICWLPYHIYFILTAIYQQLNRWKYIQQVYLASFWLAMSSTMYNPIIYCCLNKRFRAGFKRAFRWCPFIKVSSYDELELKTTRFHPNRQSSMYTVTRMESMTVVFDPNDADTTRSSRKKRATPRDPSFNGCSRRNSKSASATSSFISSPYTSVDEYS
The experiment in a line: Binding affinity to NK3 receptor.

The test system of a further series is Cavia porcellus. The experiment in a line: Inhibition of separation-induced vocalizations in po dosed guinea pig after 4 hrs. It counts as functional. The following applies: read-out: ID50 (the source's name). The method in brief:
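Guinea pig pups were dosed orally, and separation-induced vocalizations were measured 4 h later. ID50 is given in mg/kg.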

A short description of series [3]: Plasma clearance in rhesus monkey. It counts as ADME, organism-based, Macaca mulatta.
Series [4] concerns Gerbillinae. The series can be described thus: Inhibition of GR-73632-induced foot tapping in orally dosed gerbils after 1 hr. The following applies: po, read-out: ID50 (the source's name).
The nature of series [5]: Plasma clearance in dog. It counts as ADME, organism-based, Canis lupus familiaris.
A short description of series [6]: Half life in dog. Type of series: ADME, organism-based, Canis lupus familiaris. The following applies: in vivo.
Series [7] deals with Gerbillinae. The experiment in a line: Inhibition of GR-73632-induced foot tapping in gerbils at 1 mg/kg, iv. Type of series: functional.
Series [8] relates to Gerbillinae. The experiment in a line: Inhibition of GR-73632-induced foot tapping in orally dosed gerbils after 4 hrs. The following applies: po, read-out: ID50 (the source's name).
The test system of series [9] is Gerbillinae. The series can be described thus: Inhibition of GR-73632-induced foot tapping in gerbils at 3 mg/kg, iv after 24 hrs. The following applies: Gerbillinae, iv, 24 h. Type of series: functional.
A short description of series [10]: Volume of distribution in rat. Type of series: ADME, organism-based. The following applies: in vivo.
A further series deals with Substance-P receptor (Homo sapiens, UniProt P25103). The experiment in a line: Displacement of [125I]-SP from human NK1 receptor expressed in CHO cells. (Displacement assays read how much labelled ligand stays bound in the presence of the test substance.)
Substance-P receptor, sequence (P25103 whole entry): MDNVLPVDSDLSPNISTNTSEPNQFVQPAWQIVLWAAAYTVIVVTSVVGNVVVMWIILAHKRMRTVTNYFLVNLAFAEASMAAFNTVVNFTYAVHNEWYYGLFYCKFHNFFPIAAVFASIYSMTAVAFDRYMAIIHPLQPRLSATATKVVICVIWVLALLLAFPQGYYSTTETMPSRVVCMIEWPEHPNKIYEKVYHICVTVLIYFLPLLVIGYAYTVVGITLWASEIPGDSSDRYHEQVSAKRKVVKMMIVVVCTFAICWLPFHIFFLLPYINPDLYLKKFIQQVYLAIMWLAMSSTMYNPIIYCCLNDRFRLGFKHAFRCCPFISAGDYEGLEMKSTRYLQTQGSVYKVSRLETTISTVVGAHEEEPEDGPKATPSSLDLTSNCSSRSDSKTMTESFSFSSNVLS
Series [11] can be described thus: Plasma clearance in rat. Type of series: ADME, organism-based.
Series [12] in a line: Oral bioavailability in rhesus monkey. Type of series: ADME, organism-based, Macaca mulatta. The following applies: in vivo.
In series [13] the test system is Gerbillinae. The experiment in a line: Inhibition of GR-73632-induced foot tapping in iv dosed gerbils. Type of series: functional. The following applies: Gerbillinae, iv; read-out: ID50 (the source's name).
The nature of series [14]: Oral bioavailability in dog. It counts as ADME, organism-based, Canis lupus familiaris. The following applies: in vivo.
Series [15] deals with Gerbillinae. The series can be described thus: Inhibition of GR-73632-induced foot tapping in iv dosed gerbils after 24 hrs. The following applies: Gerbillinae, iv, 24 h; read-out: ID50 (the source's name). Type of series: functional.
For the next series, the system named is Rhesus monkey. The series can be described thus: Receptor occupancy at NK1 receptor in iv dosed rhesus monkey brain after 4 hrs. It counts as functional, Macaca mulatta. The procedure, abridged: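 Rhesus macaques received a 4-h iv infusion. Brain NK1 receptor occupancy was measured by PET and related to plasma steady-state concentration to estimate 50% and 90% occupancy levels.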

Series [16] in a line: Oral bioavailability in rat. Type of series: ADME, organism-based. The following applies: in vivo.
Series [17] can be described thus: Half life in rat. It counts as ADME, organism-based. The following applies: in vivo.
Series [18] is described as follows: Volume of distribution in dog. It counts as ADME, organism-based, Canis lupus familiaris. The following applies: in vivo.

Structures are written as SMILES.

Take `C[C@@H](O[C@@H]1CN(C2=CC(=O)CC2)C[C@H]1c1ccc(F)cc1)c1cc(C(F)(F)F)cc(C(F)(F)F)c1`: the Vd is 2.3 L/kg in series [1], 6.2 L/kg in series [10] and 1.6 L/kg in series [18]. Further, the half-life is 5.7 h in series [2], 20 h in series [6] and 3.6 h in series [17]. Further, the IC50 at Substance-K receptor was 1730 nM; at Neuromedin-K receptor it was over 3000 nM; on Substance-P receptor, 0.11 nM. The ED50 was found to be 0.17 mg/kg in the series on Cavia porcellus; 0.9 mg/kg in the series with Gerbillinae [4]; 0.25 mg/kg with Gerbillinae [8]; 0.1 mg/kg in the series on Gerbillinae [13]; 0.045 mg/kg in the series on Gerbillinae [15]. Besides, the results for the clearance in series [3], in series [5] and in series [11] were 4.5 mL/min/kg, 1 mL/min/kg and 19.6 mL/min/kg, respectively. In the series on Gerbillinae [7], this compound yielded an inhibition in vivo at 1 mg/kg of 100%. Besides, in the series on Gerbillinae [9], the inhibition in vivo at 3 mg/kg stood at 100%. Besides, the bioavailability in [12] was 68%; in series [14], 100%; in series [16], 100%. In the series with Rhesus monkey, this compound displayed an Occ50 of 33 ng/mL. The same compound came in with an Occ90 in the series with Rhesus monkey of 300 ng/mL.

A word on the Vd: it is the apparent volume that relates the amount in the body to the concentration in plasma or blood. As a reminder, the half-life is how long it takes for the measured level to halve. By IC50 is commonly meant the concentration needed to halve the response being measured. By clearance is commonly meant a measure of how efficiently the substance is removed, as volume per time. One may read the inhibition in vivo as the change of the read-out against control, counted positive when it falls. The bioavailability is dose-corrected exposure relative to a reference, in per cent.
